Experimental data as given in ChEMBL document CHEMBL4152367, “Discovery of a Potent Thiazolidine Free Fatty Acid Receptor 2 Agonist with Favorable Pharmacokinetic Properties” (J Med Chem, 2018).
Activity calls are given as the source filed them. No cut-off for these calls is given here.

Assays:
[1] = target: T1, Oxysterols receptor LXR-alpha (Homo sapiens) (UniProt Q13133); test: Antagonist activity at human LXRalpha expressed in Escherichia coli assessed as inhibition of T0901317-induced calcium flux at 10 uM by fluorimetry
T1 sequence (whole entry): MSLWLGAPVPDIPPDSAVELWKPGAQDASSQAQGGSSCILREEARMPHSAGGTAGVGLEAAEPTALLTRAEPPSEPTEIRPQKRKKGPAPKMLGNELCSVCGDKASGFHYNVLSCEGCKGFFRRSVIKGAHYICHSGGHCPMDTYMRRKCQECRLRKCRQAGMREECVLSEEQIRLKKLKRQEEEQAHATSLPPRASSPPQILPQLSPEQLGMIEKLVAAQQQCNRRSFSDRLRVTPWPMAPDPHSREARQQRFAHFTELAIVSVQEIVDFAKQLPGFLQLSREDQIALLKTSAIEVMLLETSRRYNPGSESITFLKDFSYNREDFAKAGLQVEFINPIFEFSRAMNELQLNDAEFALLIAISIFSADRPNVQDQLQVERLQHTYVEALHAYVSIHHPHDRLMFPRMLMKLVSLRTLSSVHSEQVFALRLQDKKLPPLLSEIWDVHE

[2] = Metabolic stability in Balb/c mouse primary hepatocytes assessed as compound recovery after 2 hrs by LC-MS/MS analysis; assay type: ADME, cell-based, Hepatocyte; details: read-out: Drug recovery
[3] = Half life in Balb/c mouse at 5 mg/kg, iv by HPLC-MS/MS analysis; assay type: ADME, organism-based; details: in vivo
Method in brief: (§1)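 Balb/c mice dosed at 5 mg/kg iv or 10 mg/kg po. Plasma concentrations over time used to derive t1/2, AUC0–∞, Vd and total clearance (iv), and tmax, Cmax, AUC0–∞ and oral bioavailability (po).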

[4] = target: T2, Free fatty acid receptor 3 (Homo sapiens) (UniProt O14843); test: Agonist activity at FFA3R (unknown origin) up to 100 uM; assay type: functional
T2 sequence (whole entry): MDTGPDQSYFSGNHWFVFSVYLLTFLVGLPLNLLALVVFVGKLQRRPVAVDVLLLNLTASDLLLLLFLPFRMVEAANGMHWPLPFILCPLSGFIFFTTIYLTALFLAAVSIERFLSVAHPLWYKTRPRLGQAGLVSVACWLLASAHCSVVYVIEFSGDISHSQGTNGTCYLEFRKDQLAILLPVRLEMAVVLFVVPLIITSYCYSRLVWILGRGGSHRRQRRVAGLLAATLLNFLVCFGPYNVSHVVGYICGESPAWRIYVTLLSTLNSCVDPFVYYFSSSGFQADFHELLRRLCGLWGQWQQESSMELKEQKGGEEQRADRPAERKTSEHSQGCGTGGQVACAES

[5] = target: T3, Free fatty acid receptor 4 (Homo sapiens) (UniProt Q5NUL3); test: Antagonist activity at human FFA4 receptor expressed in HEK293 cells assessed as inhibition of GW9508-induced of calcium flux at 10 uM by fluorimetry; assay type: functional, cell-based
T3 sequence (whole entry): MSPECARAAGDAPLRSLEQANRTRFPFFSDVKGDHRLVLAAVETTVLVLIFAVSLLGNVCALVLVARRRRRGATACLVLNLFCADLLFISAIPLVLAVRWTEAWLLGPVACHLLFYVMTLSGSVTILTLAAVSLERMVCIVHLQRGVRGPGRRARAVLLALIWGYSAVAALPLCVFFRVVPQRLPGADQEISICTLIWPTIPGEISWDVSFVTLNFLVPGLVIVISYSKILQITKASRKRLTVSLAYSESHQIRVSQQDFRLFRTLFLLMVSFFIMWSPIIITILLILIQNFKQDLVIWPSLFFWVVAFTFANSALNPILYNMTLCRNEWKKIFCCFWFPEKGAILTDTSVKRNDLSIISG

[6] = Total clearance in Balb/c mouse at 5 mg/kg, iv by HPLC-MS/MS analysis; assay type: ADME, organism-based; details: in vivo; method in brief: as §1
[7] = target: T4, Oxysterols receptor LXR-beta (Homo sapiens) (UniProt P55055); test: Agonist activity at human LXRbeta expressed in Escherichia coli assessed as induction of calcium flux at 10 uM by fluorimetry
T4 sequence (whole entry): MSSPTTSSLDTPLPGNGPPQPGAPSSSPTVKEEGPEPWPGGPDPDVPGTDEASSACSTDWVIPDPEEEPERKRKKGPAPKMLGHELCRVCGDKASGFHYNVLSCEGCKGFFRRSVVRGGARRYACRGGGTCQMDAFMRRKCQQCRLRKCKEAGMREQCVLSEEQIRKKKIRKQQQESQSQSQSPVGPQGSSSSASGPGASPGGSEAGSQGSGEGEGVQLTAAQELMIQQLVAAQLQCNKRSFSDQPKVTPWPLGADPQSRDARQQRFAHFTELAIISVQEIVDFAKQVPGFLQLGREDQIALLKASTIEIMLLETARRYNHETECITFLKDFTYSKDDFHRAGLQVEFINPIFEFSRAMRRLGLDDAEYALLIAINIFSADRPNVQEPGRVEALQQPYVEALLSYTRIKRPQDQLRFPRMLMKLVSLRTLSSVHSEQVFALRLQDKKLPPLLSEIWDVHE

[8] = target: T1, Oxysterols receptor LXR-alpha (Homo sapiens); test: Agonist activity at human LXRalpha expressed in Escherichia coli assessed as induction of calcium flux at 10 uM by fluorimetry
[9] = Cmax in Balb/c mouse at 10 mg/kg, po by HPLC-MS/MS analysis; assay type: ADME, organism-based; parameters: dose 10 mg/kg, route oral; details: in vivo; method in brief: as §1
[10] = target: Free fatty acid receptor 1 (Homo sapiens) (UniProt O14842); test: Agonist activity at human FFA1R expressed in HEK293 cells assessed as induction of calcium flux at 10 uM by fluorimetry; assay type: functional, cell-based
[11] = Metabolic stability in mouse liver microsomes assessed as compound remaining at 1 uM after 1 hr by HPLC method; assay type: ADME, microsome; details: read-out: Stability
Method in brief: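 Mouse liver microsomes 0.5 mg/mL with 1 µM test compound in 0.1 M PBS pH 7.4 plus NADPH. Pre-incubated 5 min at 37 °C before microsome addition, then 1 h at 37 °C with shaking. Quenched with ice-cold MeOH/MeCN 1:1, centrifuged; HPLC analysis relative to the 0 min sample.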

[12] = AUC (0 to infinity) in Balb/c mouse at 10 mg/kg, po by HPLC-MS/MS analysis; assay type: ADME, organism-based; parameters: dose 10 mg/kg, route oral, time infinity; details: in vivo; method in brief: as §1

Free fatty acid receptor 1 (Homo sapiens), sequence (O14842 whole entry): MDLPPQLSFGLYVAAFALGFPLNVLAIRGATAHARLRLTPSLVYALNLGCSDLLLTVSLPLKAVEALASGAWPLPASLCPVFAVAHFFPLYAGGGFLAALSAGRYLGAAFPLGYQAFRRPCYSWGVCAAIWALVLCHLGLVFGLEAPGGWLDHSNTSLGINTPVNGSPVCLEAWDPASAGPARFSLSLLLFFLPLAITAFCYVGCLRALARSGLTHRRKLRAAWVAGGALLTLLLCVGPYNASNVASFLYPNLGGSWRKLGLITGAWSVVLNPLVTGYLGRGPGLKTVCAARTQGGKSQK

inhibition [1]: inactive
remaining at 2 h [2]: 72%
half-life [3]: 2.3 h
Activity [4]: inactive
inhibition [5]: inactive
clearance [6]: 20.3 mL/min/kg
Activity [7]: inactive
Activity [8]: inactive
Cmax [9]: 2880 ng/mL
Activity [10]: inactive
remaining at 1 h, 1 µM [11]: 82%
AUC(0-inf) [12]: 2600 ng·h/mL
Structure (SMILES): Cc1noc(C)c1-c1ccc(C(=O)N2[C@@H](c3ccccc3Cl)SC[C@H]2C(=O)O)cc1
